Reference: ChEMBL document CHEMBL1148398, “Design, synthesis, and biological evaluation of thio-containing compounds with serum HDL-cholesterol-elevating properties” (2004)

Legend:
[1] = tested on: Rattus norvegicus; assay: Effect of compound on aspartate aminotransferase (AST) levels in 4th group of normal chow-fed male rats after a dose of 10 mg/kg/day; format: functional, organism-based
Procedure, shortened: (§1)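 Male Sprague–Dawley CD rats (60–80 g) on standard chow under a reversed 12 h light/dark cycle. Compound was suspended in 1.3% Tween 80/0.25% CMC and given as a single daily oral gavage dose for 4 days. Rats were fasted overnight and killed 24 h after the last dose. Serum ALT, AST, ALKP and LDH were read on a clinical analyzer. Weight gain was start versus end weight. Mean ± SEM, n = 6.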

[2] = tested on: Mesocricetus auratus; assay: Effect of compound on liver weight in 4th group of cholesterol-fed male hamsters at 100 mg/kg/day after 14 days of treatment
[3] = tested on: Rattus norvegicus; assay: Effect of compound on alanine aminotransferase (ALT) levels in 3rd group of normal chow-fed male rats after a dose of 5 mg/kg/day; format: functional, organism-based; procedure, shortened: as §1
[4] = tested on: Rattus norvegicus; assay: Effect of compound on gain in body weight in 4th group of normal chow-fed male rats after a dose of 10 mg/kg/day; format: functional; procedure, shortened: as §1
[5] = tested on: Rattus norvegicus; assay: Effect of compound on serum apolipoprotein A1 concentration in chow-fed male rats at a dose of 5 mg/kg/day; format: functional, organism-based
Procedure, shortened: (§2)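 Separate dose-response study in male Sprague–Dawley CD rats, 60–80 g, on chow. Oral gavage once daily for 4 days in 1.3% Tween 80 / 0.25% CMC; fasted overnight, bled 24 h after last dose. Apo-A1 by ELISA with rabbit anti-rat primary, alkaline phosphatase-conjugated anti-rabbit IgG and p-nitrophenyl phosphate substrate. HDL-C by FPLC fractionation. Mean ± SEM, six per group.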

[6] = tested on: Cricetinae gen. sp.; assay: Effect of compound on very low-density lipoprotein cholesterol levels in 4th group of cholesterol-fed male hamsters at 100 mg/kg/day after 14 days of treatment; details: Mesocricetus auratus
[7] = tested on: Cricetinae gen. sp.; assay: Effect of compound on triglycerides level in 3rd group of cholesterol-fed male hamsters at 30 mg/kg/day after 14 days of treatment; details: Mesocricetus auratus
[8] = tested on: Rattus norvegicus; assay: Effect of compound on alanine aminotransferase (ALT) levels in 1st group of normal chow-fed male rats after a dose of 1 mg/kg/day; format: functional, organism-based; procedure, shortened: as §1
[9] = tested on: Rattus norvegicus; assay: Effect of compound on thyroxine levels in 2nd group of normal chow-fed male rats after a dose of 2 mg/kg/day; format: functional, organism-based
Procedure, shortened: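 Male Sprague–Dawley CD rats, 60–80 g, on standard chow with reverse 12 h light/dark cycle. One oral gavage dose daily for 4 days, suspended in 1.3% Tween 80 and 0.25% CMC. Fasted overnight; sacrificed 24 h after the last dose. Serum TC on clinical analyzer, lipoproteins by FPLC with cholesterol per fraction, T4 on analyzer. Mean ± SEM, six rats per group.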

[10] = tested on: Rattus norvegicus; assay: Effect of compound on gain in body weight in 2nd group of normal chow-fed male rats after a dose of 2 mg/kg/day; format: functional; procedure, shortened: as §1
[11] = tested on: Cricetinae gen. sp.; assay: Effect of compound on aspartate aminotransferase (AST) levels in 1st group of cholesterol-fed male hamsters at 3 mg/kg/day after 14 days of treatment; details: Mesocricetus auratus
[12] = tested on: Rattus norvegicus; assay: Effect of compound on relative liver weight in 6th group of normal chow-fed male rats after a dose of 50 mg/kg/day; format: functional
Procedure, shortened: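 Chow-fed male Sprague–Dawley CD rats, 60–80 g, dosed by oral gavage once daily for 4 days in 1.3% Tween 80/0.25% CMC. Fasted overnight and sacrificed 24 h after the last dose. Liver weight expressed as % of body weight at termination. Six per group, mean ± SEM.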

[13] = tested on: Cricetinae gen. sp.; assay: Effect of compound on lactic dehydrogenase (LDH) levels in 4th group of cholesterol-fed male hamsters at 100 mg/kg/day after 14 days of treatment; details: Mesocricetus auratus
[14] = tested on: Rattus norvegicus; assay: Effect of compound on liver weight in 2nd group of normal chow-fed male rats after a dose of 2 mg/kg/day; format: functional
Procedure, shortened: (§3)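 Male Sprague–Dawley CD rats, 60–80 g, on chow with a reverse 12 h light/dark cycle. Given one oral gavage dose daily for 4 days, suspended in 1.3% Tween 80/0.25% CMC. Fasted overnight and sacrificed 24 h after the last dose for blood and liver. Serum liver enzymes read on a clinical analyzer. Six per group, mean ± SEM.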

[15] = tested on: Rattus norvegicus; assay: Effect of compound on serum apolipoprotein A1 concentration in chow-fed male rats at a dose of 0 mg/kg/day; format: functional, organism-based; procedure, shortened: as §2
[16] = tested on: Rattus norvegicus; assay: Effect of compound on lactic dehydrogenase (LDH) levels in 3rd group of normal chow-fed male rats after a dose of 5 mg/kg/day; format: functional, organism-based; procedure, shortened: as §1
[17] = tested on: Rattus norvegicus; assay: Effect of compound on liver weight in 6th group of normal chow-fed male rats after a dose of 50 mg/kg/day; format: functional; procedure, shortened: as §3
[18] = tested on: Rattus norvegicus; assay: Effect of compound on total plasma cholesterol levels in 5th group of normal chow-fed male rats after a dose of 20 mg/kg/day; format: functional, organism-based
Procedure, shortened: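 Male Sprague–Dawley CD rats (60–80 g) on Purina 5001 chow with a reverse 12 h light/dark cycle. Dosed once daily by oral gavage for 4 days, suspended in 1.3% Tween 80 / 0.25% CMC. Fasted overnight and bled 24 h after the last dose. Serum TC and glycerol-blanked TG measured enzymatically; VLDL-C by FPLC fractionation with cholesterol assay. n=6, mean ± SEM.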

[19] = tested on: Cricetinae gen. sp.; assay: Percent change in triglycerides following oral administration of compound in hypercholesterolemic hamsters at 100 mg/kg/day for 14 days; format: functional
Procedure, shortened: (§4)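 Male Syrian Golden hamsters pre-fed chow plus 0.25% cholesterol for 2 weeks and kept on it. Dosed 100 mg/kg/day by oral gavage in 2% Tween 80/saline for 14 days. Serum total cholesterol and glycerol-blanked triglycerides read enzymatically; lipoproteins separated by FPLC with cholesterol measured in each fraction. % change versus vehicle controls; six per group, p < 0.05.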

[20] = tested on: Cricetinae gen. sp.; assay: Percent change in very low-density lipoprotein cholesterol following oral administration of compound in hypercholesterolemic hamsters at 100 mg/kg/day for 14 days; format: functional; procedure, shortened: as §4
[21] = tested on: Cricetinae gen. sp.; assay: Effect of compound on total plasma cholesterol levels in 4th group of cholesterol-fed male hamsters at 100 mg/kg/day after 14 days of treatment; details: Mesocricetus auratus

For `CCN1CC(=O)N(c2cc(Cl)ccc2C)C1=S`, the Level [1] was 182 U l-1, the Liver weight [2] was 8.95 g and the Level [3] was 62 U l-1. The Body weight [4] was 33.2 g, the Serum level [5] was 72.9 mg/dL and the Serum level [6] was 81 mg/dL. The Serum level [7] was 433 mg/dL, the Level [8] was 61 U l-1 and the Serum level [9] was 4.33 µg/dL. For the same molecule, the Body weight [10] was 28.5 g, the Level [11] was 312 U l-1 and the Relative liver weight [12] was 4%. For the same molecule, the Level [13] was 1390 U l-1, the Liver weight [14] was 7.3 g and the Serum level [15] was 63.2 mg/dL. The Level [16] was 743 U l-1, the Liver weight [17] was 7.3 g and the Serum level [18] was 84 mg/dL. The Change [19] was -34%, the Change [20] was -33.4% and the Serum level [21] was 373 mg/dL.
